INS-1E ATP HTS = protection of INS-1E cells from cytokine death, primary screen, ATP luminescence, single point; actives 0.1% (n = 20,000); INS-1E cytokine-induced death, 48 h; normalised: neutral wells 0, positive control 100; protection from cytokine-induced ATP loss, % at 10 µM;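 active = mean replicate protection from cytokine-induced ATP loss at least 50% and at least 75% of replicates each reaching 50%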
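Assay system: INS-1E rat cells / Quantity: 8000 cells per well / Medium: RPMI without phenol red, 5% FBS / Probe or stimulus: three-cytokine cocktail (IFN-γ, TNF-α, IL-1β) / Dosing: one compound concentration, pin transfer / Timing: 48 h co-treatment, 10 min post-lysis read / Technique: CellTiter-Glo luminescence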
T cruzi HTS = inhibitors of intracellular Trypanosoma cruzi, primary screen, cell-based, plate reader, single point, set 2; actives 4.9% (n = 22,000); intracellular Trypanosoma cruzi in host cells; activity score (inhibition), % at 5.01 µM; in the data active = activity score above about 55%;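 note: parasites and compound incubated about four days before reading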
A1 apoptosis 2 = A1 inhibitors via caspase activation, primary screen, cell-based, luminescence, HTS, two replicates | MEF A1-2A-BIM cells, caspase-Glo luminescence, 3 h; percent of clofoctol response, DMSO zero | caspase activation, % (concentration not given with the values) | 24,000 tested, under 10 active | AID 2465, 2010; in the data active = caspase activation above about 5.9%
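Material: A1-2A-BIM-expressing MEF cells. Buffer or medium: RPMI-1640 plus 10% FBS. Incubation: cells settled overnight, compound exposure 3 h at 37 °C, 5% CO2. Signal: Caspase-Glo 3/7 luminescence, 1 h at room temperature.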
Hits are given with their value; - = inactive; ? = inconclusive; . = no result given. Many of the other results were omitted from the sample, so hits are more common in it than they were.

SMILES	INS-1E ATP HTS	T cruzi HTS	A1 apoptosis 2
O=C(CCCCC(=O)N/N=C/c1ccc2ccccc2c1)NO	73	-	-
C[C@@H]1CN([C@H](C)CO)C(=O)Cc2cc(NC(=O)c3ccncc3)ccc2O[C@H]1CN(C)Cc1ccc(C(F)(F)F)cc1	-	-	-
C[C@H]1CN([C@@H](C)CO)C(=O)Cc2cc(NC(=O)Nc3ccccc3)ccc2O[C@H]1CN(C)C(=O)Nc1cccc2ccccc12	-	-	.
COc1ccc(NC(=O)Nc2cccc3c2O[C@@H](CN(C)Cc2ccc(C(=O)Nc4ccccc4N)cc2)[C@@H](C)CN([C@@H](C)CO)C3=O)cc1	-	-	-
C[C@H]1CN([C@@H](C)CO)C(=O)Cc2cc(NC(=O)Cc3ccccc3)ccc2O[C@@H]1CN(C)Cc1ccc(C(F)(F)F)cc1	-	58.3	-
C[C@H]1CN([C@@H](C)CO)C(=O)c2cccc(NC(=O)c3nc4ccccc4s3)c2O[C@H]1CN(C)S(=O)(=O)c1ccc(Cl)cc1	-	-	-
C[C@@H]1CN([C@H](C)CO)C(=O)Cc2cc(NC(=O)C3CC3)ccc2O[C@H]1CN(C)C(=O)Nc1ccc(F)cc1	-	-	-
COc1ccc(NC(=O)Nc2ccc3c(c2)CC(=O)N([C@H](C)CO)C[C@H](C)[C@@H](CN(C)Cc2ccc(C(F)(F)F)cc2)O3)cc1	.	.	-
COc1ccc(CN(C)C[C@@H]2Oc3c(NS(=O)(=O)c4ccc(Cl)cc4)cccc3C(=O)N([C@@H](C)CO)C[C@H]2C)cc1	-	-	-
C[C@@H]1CN([C@@H](C)CO)C(=O)Cc2cc(NC(=O)Nc3ccc4c(c3)OCO4)ccc2O[C@@H]1CN(C)Cc1ccc(Cl)c(Cl)c1	-	-	.
C[C@H](CO)N1C[C@H](C)[C@H](CN(C)S(=O)(=O)c2cccs2)Oc2c(NC(=O)c3nc4ccccc4s3)cccc2C1=O	-	76	-
C[C@@H]1CCCCO[C@H](CN(C)Cc2ccc(Cl)c(Cl)c2)[C@H](C)CN([C@@H](C)CO)C(=O)c2cc(NC(=O)Nc3ccc(F)cc3)ccc2O1	.	.	-
C[C@H](CO)N1C[C@H](C)[C@H](CN(C)Cc2ccc(Cl)c(Cl)c2)Oc2ccc(NC(=O)Nc3ccc(F)cc3)cc2CC1=O	-	?	.
COC(=O)CCCCCCC(=O)N/N=C/c1ccc(-c2ccccc2)c(F)c1	-	-	-
COc1ccc(S(=O)(=O)N(C)C[C@H]2Oc3ccc(NS(=O)(=O)c4ccc(Cl)cc4)cc3CC(=O)N([C@H](C)CO)C[C@H]2C)cc1	-	67	.
C[C@H](CO)N1C[C@H](C)[C@H](CN(C)S(=O)(=O)c2cccc(F)c2)Oc2ncc(C#Cc3ccc(F)cc3)cc2C1=O	-	64	.
COc1cccc(/C=C2\SC(=S)N(CCCC(=O)O)C2=O)c1	.	.	-
C[C@@H]1CN([C@@H](C)CO)C(=O)c2cccc(NC(=O)Nc3ccc(C(F)(F)F)cc3)c2O[C@@H]1CN(C)CC1CC1	-	-	-
C[C@H](CO)N1C[C@H](C)[C@@H](CN(C)S(=O)(=O)c2ccc(Cl)cc2)Oc2c(NC(=O)Nc3ccccc3)cccc2C1=O	-	67.6	-
C[C@H](CO)N1C[C@H](C)[C@@H](CN(C)Cc2ccccc2)Oc2ccc(NS(=O)(=O)c3ccccc3)cc2C1=O	.	-	-
C[C@H](CO)N1C[C@H](C)[C@H](CN(C)S(=O)(=O)c2cccs2)Oc2ncc(C#CCN(C)C)cc2C1=O	.	-	.
O=C(N/N=C/c1cc(I)cc(I)c1O)c1ccccn1	-	91	-
C[C@@H]1CN([C@H](C)CO)C(=O)Cc2cc(NS(=O)(=O)c3cccs3)ccc2O[C@@H]1CN(C)S(=O)(=O)c1ccccc1	-	59.3	-
Cc1noc(C)c1S(=O)(=O)Nc1ccc2c(c1)CC(=O)N([C@H](C)CO)C[C@@H](C)[C@@H](CN(C)Cc1ccc(C(=O)Nc3ccccc3N)cc1)O2	-	69	-
CC(C)NC(=O)N(C)C[C@H]1OCCCC[C@@H](C)Oc2ccc(NC(=O)CCCN(C)C)cc2C(=O)N([C@@H](C)CO)C[C@H]1C	.	.	-

High-throughput results (PubChem BioAssay)
